Test results reported in PubChem BioAssay.
Values without a mark were called inactive. Records with an inconclusive call do not appear. Active and inactive are the calls of the source.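 The calls were made as follows, unless noted: active = inhibition over a set limit, the all-compound mean plus 3 SD, in both replicate runs; inconclusive = over that limit in just one replicate run; inactive = at or under that limit in both runs.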

What was measured:
[1] = S. cerevisiae growth inhibition in permissive medium (OD615), pilot counter-assay for S. cerevisiae lifespan shortening project, permissive growth control (AID 705;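 active = growth inhibition above 25% in both replicates, a cutoff set 3 SD above the mean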); conditions: OD615, 24 h, at 10 µM, active compounds read high
In short: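 System – S. cerevisiae with engineered DeaD lifespan system · Buffer or medium – SC raffinose/galactose permissive medium · Schedule – cells pre-grown 4 h, then 24 h compound exposure, 30 °C humidified · Technique – culture turbidity as optical density at 615 nm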

[2] = S. cerevisiae growth inhibition in restrictive medium, OD615, pilot screen, restrictive growth control, yeast lifespan reduction project (AID 706;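 active = growth inhibition above a set limit, 3 SD over mean compound inhibition, in both replicates, cut at about 43% in these data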;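 also: modified DeaD lifespan yeast strain shifted to restrictive glucose medium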); conditions: OD615, 48 h, at 10 µM, active compounds read high
In short: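 Material: engineered S. cerevisiae DeaD strain / Medium: glucose-based CSMM-D restrictive medium / Compound: single dose of 10 µM compound final, 0.25% DMSO / Timing: 4 h pre-incubation, 48 h exposure at 30 °C / Technique: OD615 absorbance reading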

[3] = doxorubicin toxicity protection in MRP-1 cells – H69AR cells, CellTiter-Glo, duplicate, MRP-1 activator project, pilot screen (AID 807;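 active = viability increase at or above a cutoff of the median across tested compounds plus 3 SD, cut at about 8.5% in these data, passing the limit was not always enough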;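 also: compound pretreatment 18-22 h then 72 h combined with doxorubicin; 0% = doxorubicin alone and 100% = vehicle without doxorubicin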); conditions: H69AR viability with doxorubicin, CellTiter-Glo luminescence; at 10 µM; active compounds read high
[4] = viability of HCT116 without oncogenic beta-catenin – human colon tumor cells, pilot screen (AID 823;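 active = cell viability at or below a set limit in both duplicate runs, the limit being the all-compound median minus 4 SD, cut at about 23% in these data, passing the limit was not always enough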;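 also: 0% = wells killed by 20 µM Hyamine and 100% = untreated DMSO cell wells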); conditions: HCT116 beta-catenin knockout viability, CellTiter-Glo, 60 h; at 10 µM; active compounds read low
[5] = viability of PTEN-null HCT116 cells – cell-based, HCT116 clonal line, CellTiter-Glo, pilot screen (AID 824;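 active = viability at or below 27.92% in each of two runs, the all-compound median minus 4 SD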;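 also: 0% = 20 µM Hyamine control and 100% = vehicle cell control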); conditions: HCT116 PTEN-deleted viability, 60 h, at 10 µM, active compounds read low
[6] = RAM pathway blockade in budding yeast – dse1pr::URA3 reporter, 5-FOA selection, pilot screen (AID 869);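 also: 0% = DMSO wells with no growth and 100% = 10 µM 1-NA-PP1 with full growth; RAM network block rescues cells from 5-FOA so hits raise OD615 growth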; conditions: S. cerevisiae dse1pr::URA3 5-FOA growth, OD615, 2 d; at 10 µM; active compounds read high; strain carries analog-sensitive mutant Cbk1 kinase
[7] = RAM signaling pathway blockade in yeast – S. cerevisiae, Pdr1DBD-CYC8 efflux-inhibited sensitized strain, primary screen (AID 1298;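 active = RAM network inhibition above 8.4% in each of two replicates, 3 SD over the compound average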;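 also: 0% = DMSO untreated cells without growth and 100% = 10 µM 1-NA-PP1 full growth; higher means more yeast growth rescued from 5-FOA killing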); conditions: S. cerevisiae cbk1-as DSE1-URA3 strain, 5-FOA growth OD615, 2 d; at 50 µM; active compounds read high

SMILES: COc1cccc(-c2cc(C(=O)Nn3cnnc3)c3ccccc3n2)c1
- growth inhibition [1]: -12.2%
- growth inhibition [2]: -11.8%
- viability increase [3]: -3.9%
- viability [4]: 92.5%
- viability [5]: 94.6%
- inhibition [6]: 1.52%
- RAM network inhibition [7]: 3.38%

SMILES: OCCNc1nc(Nc2ccccc2)nc(Nc2ccccc2)n1
- growth inhibition [1]: 14%
- growth inhibition [2]: 4.96%
- viability increase [3]: -1.23%
- viability [4]: 95.8%
- viability [5]: 94%
- inhibition [6]: -0.245%
- RAM network inhibition [7]: -1.3%

SMILES: Cc1ccc(NC(=O)c2cc(-c3cccc(O)c3)on2)cc1C
- growth inhibition [1]: -19.1%
- growth inhibition [2]: -5.78%
- viability increase [3]: -0.54%
- viability [4]: 92.1%
- viability [5]: 87%
- inhibition [6]: 3.14%
- RAM network inhibition [7]: 4.28%

SMILES: CC1=C(C(=O)OC(C)C)C(c2c(O)ccc3ccccc23)NC(=O)N1 (stereo not given)
- growth inhibition [1]: 2.06%
- growth inhibition [2]: -6.33%
- viability increase [3]: -3.16%
- viability [4]: 93.9%
- viability [5]: 90.7%
- inhibition [6]: 1.88%
- RAM network inhibition [7]: 2.42%

SMILES: COc1ccc(C2(O)CCN(C(=O)c3ccc4c(c3)OCO4)CC2)cc1
- growth inhibition [1]: -12.1%
- growth inhibition [2]: -15.2%
- viability increase [3]: -0.75%
- viability [4]: 106%
- viability [5]: 101%
- inhibition [6]: 0.965%
- RAM network inhibition [7]: 0.72%

SMILES: O=C(NCc1cn2ccsc2n1)c1c(F)cccc1Cl
- growth inhibition [1]: -10.2%
- growth inhibition [2]: -8.81%
- viability increase [3]: 1.01%
- viability [4]: 107%
- viability [5]: 99.6%
- inhibition [6]: 0.93%
- RAM network inhibition [7]: 2.61%

SMILES: Cc1ccc(Cc2c(C)nc3nc(SCC(=O)NCc4ccco4)nn3c2C)cc1
- growth inhibition [1]: 10.4%
- growth inhibition [2]: 12.9%
- viability increase [3]: -6.46%
- viability [4]: 13.2% (active)
- viability [5]: 10.9% (active)
- inhibition [6]: 0.455%
- RAM network inhibition [7]: 5.24%

SMILES: COc1ccc(Cn2c(=O)[nH]c3cc(C(=O)N4CCN(Cc5ccccc5)CC4)ccc3c2=O)cc1
- growth inhibition [1]: 1.4%
- growth inhibition [2]: -4.04%
- viability increase [3]: 1.49%
- viability [4]: 36.3%
- viability [5]: 49.7%
- inhibition [6]: 0.835%
- RAM network inhibition [7]: 1.57%

SMILES: CCOC(=O)CON1C(=O)C(C)(C)N(OCC(=O)OCC)C(=O)C1(C)C
- growth inhibition [1]: -0.865%
- growth inhibition [2]: -9.37%
- viability increase [3]: -0.75%
- viability [4]: 104%
- viability [5]: 101%
- inhibition [6]: 0.38%
- RAM network inhibition [7]: 1.33%

SMILES: Cn1c(=O)oc2cc(S(=O)(=O)NCCN3CCc4ccccc4C3)ccc21
- growth inhibition [1]: -14.3%
- growth inhibition [2]: -10.7%
- viability increase [3]: -3.63%
- viability [4]: 98.5%
- viability [5]: 89.9%
- inhibition [6]: 1.6%
- RAM network inhibition [7]: 0.61%

SMILES: CCOC(=O)COc1cccc2c(=O)n(CC(=O)N3CCc4ccccc43)ccc12
- growth inhibition [1]: -10.5%
- growth inhibition [2]: -15.5%
- viability increase [3]: -2.89%
- viability [4]: 98.6%
- viability [5]: 90.7%
- inhibition [6]: 1.25%
- RAM network inhibition [7]: 3.56%

SMILES: C#CCn1c(=NC(=O)c2cccs2)sc2cccc(OC)c21
- growth inhibition [1]: -11.2%
- growth inhibition [2]: -16.3%
- viability increase [3]: -3.51%
- viability [4]: 79.6%
- viability [5]: 73.9%
- inhibition [6]: 3.34%
- RAM network inhibition [7]: 7.2%

SMILES: CCN1CCN(CC(=O)Nc2ccccc2)C(=O)C1=O
- growth inhibition [1]: -2.23%
- growth inhibition [2]: 9.12%
- viability increase [3]: 0.2%
- viability [4]: 103%
- viability [5]: 107%
- inhibition [6]: 1.19%
- RAM network inhibition [7]: -0.21%

SMILES: COc1ccc(Cn2nnc3c(=O)[nH]c(C4CCCN(C(=O)c5ccccc5)C4)nc32)cc1 (stereo not given)
- growth inhibition [1]: -8.47%
- growth inhibition [2]: -8.09%
- viability increase [3]: -1.66%
- viability [4]: 108%
- viability [5]: 99.9%
- inhibition [6]: -0.35%
- RAM network inhibition [7]: 3.06%

SMILES: CC1CCC(NC(=O)CC2Oc3ccccc3NC2=O)CC1 (stereo not given)
- growth inhibition [1]: 6.36%
- growth inhibition [2]: 2.4%
- viability increase [3]: -0.98%
- viability [4]: 98.8%
- viability [5]: 97.8%
- inhibition [6]: 2.69%
- RAM network inhibition [7]: 5.77%

SMILES: COc1ccc(-n2c(Cn3c(=O)sc4ccccc43)nnc2SCC(=O)N2CCCCC2)cc1
- growth inhibition [1]: 3.02%
- growth inhibition [2]: 19.9%
- viability increase [3]: -0.89%
- viability [4]: 99.6%
- viability [5]: 96.5%
- inhibition [6]: 0.19%
- RAM network inhibition [7]: 6.13%

SMILES: Cc1cccc(N=C2NC(=O)/C(=C3/C(=O)N(C)c4ccccc43)S2)c1C
- growth inhibition [1]: -18.4%
- growth inhibition [2]: -15.6%
- viability increase [3]: -7.01%
- viability [4]: 95.5%
- viability [5]: 91.1%
- inhibition [6]: 2.91%
- RAM network inhibition [7]: 1.77%

SMILES: Cc1ccc(NC(=O)C2C3C=CC4(CN(Cc5cccnc5)C(=O)C24)O3)cc1F (stereo not given)
- growth inhibition [1]: -0.35%
- growth inhibition [2]: -0.595%
- viability increase [3]: -1.71%
- viability [4]: 96.7%
- viability [5]: 97.2%
- inhibition [6]: 0.345%
- RAM network inhibition [7]: 9.57%

SMILES: COc1nc(NC(C)(C)C)nc(Oc2ccc(=O)n(C)n2)n1
- growth inhibition [1]: -0.24%
- growth inhibition [2]: -10.7%
- viability increase [3]: 0.23%
- viability [4]: 102%
- viability [5]: 96.5%
- inhibition [6]: 0.495%
- RAM network inhibition [7]: 5.11%

SMILES: COc1cc(C(=O)n2nc(C)cc2C)cc(OC)c1OC
- growth inhibition [1]: -9.3%
- growth inhibition [2]: -12.6%
- viability increase [3]: -0.4%
- viability [4]: 99.5%
- viability [5]: 98.9%
- inhibition [6]: 1.08%
- RAM network inhibition [7]: 2.67%

SMILES: Nn1c(SCC(=O)Nc2ccc(F)cc2)nnc1-c1ccccn1
- growth inhibition [1]: -4.5%
- growth inhibition [2]: 0.845%
- viability increase [3]: -0.55%
- viability [4]: 109%
- viability [5]: 95.7%
- inhibition [6]: 1.88%
- RAM network inhibition [7]: 0.9%

SMILES: O=C(Cn1cnc2c(cnn2-c2ccccc2)c1=O)NC1CCCC1
- growth inhibition [1]: 3.55%
- growth inhibition [2]: -3.13%
- viability increase [3]: 1.03%
- viability [4]: 99.2%
- viability [5]: 95.8%
- inhibition [6]: 1.77%
- RAM network inhibition [7]: 2.38%

SMILES: Cc1ccc(CC2S/C(=C(/C#N)C(=O)NCc3ccco3)N(c3ccccc3)C2=O)cc1 (stereo not given)
- growth inhibition [1]: 1.42%
- growth inhibition [2]: 2.41%
- viability increase [3]: -7.76%
- viability [4]: 45%
- viability [5]: 60.6%
- inhibition [6]: 0.44%
- RAM network inhibition [7]: 1.64%

SMILES: CN1C(=O)c2cccc(NC(=O)C3CCCCC3)c2C1=O
- growth inhibition [1]: -7.12%
- growth inhibition [2]: 6.03%
- viability increase [3]: -1.21%
- viability [4]: 107%
- viability [5]: 93%
- inhibition [6]: 0.445%
- RAM network inhibition [7]: -0.16%

SMILES: O=C(c1c(F)cccc1F)N1CCN(c2cccc(C(F)(F)F)c2)CC1
- growth inhibition [1]: -7.33%
- growth inhibition [2]: -6.87%
- viability increase [3]: 2.86%
- viability [4]: 83.8%
- viability [5]: 82.1%
- inhibition [6]: 0.955%
- RAM network inhibition [7]: 4.98%

SMILES: O=C(COc1ccc2c3c(c(=O)oc2c1)CCC3)c1ccc2c(c1)OCO2
- growth inhibition [1]: -8.44%
- growth inhibition [2]: -1.49%
- viability increase [3]: 2.35%
- viability [4]: 63.2%
- viability [5]: 65.1%
- inhibition [6]: 2.27%
- RAM network inhibition [7]: 7.83%

SMILES: CCOC(=O)N1CCN(Cc2nc3c(c(=O)n(C)c(=O)n3C)n2CCC(C)C)CC1
- growth inhibition [1]: -5%
- growth inhibition [2]: -10.9%
- viability increase [3]: -4.73%
- viability [4]: 97.3%
- viability [5]: 99.9%
- inhibition [6]: 0.37%
- RAM network inhibition [7]: 8.2%

SMILES: Cc1cccc(Cn2c(N3CCCCC3C)nc3c2c(=O)[nH]c(=O)n3C)c1 (stereo not given)
- growth inhibition [1]: -17.5%
- growth inhibition [2]: -16.4%
- viability increase [3]: -5.08%
- viability [4]: 89.3%
- viability [5]: 78%
- inhibition [6]: 0.805%
- RAM network inhibition [7]: 2.4%

SMILES: COc1ccc(C(=O)N2CCN(c3c(C)cccc3C)CC2)cc1OC
- growth inhibition [1]: -19.6%
- growth inhibition [2]: -4.21%
- viability increase [3]: 0.4%
- viability [4]: 80.8%
- viability [5]: 72%
- inhibition [6]: 0.89%
- RAM network inhibition [7]: 1.36%

SMILES: CCOc1cc(C2NC(=O)NC(O)(C(F)(F)F)C2C(=O)c2ccc(Cl)cc2)ccc1O (stereo not given)
- growth inhibition [1]: -3.6%
- growth inhibition [2]: -4.53%
- viability increase [3]: -1.34%
- viability [4]: 86.7%
- viability [5]: 94.3%
- inhibition [6]: 1.62%
- RAM network inhibition [7]: -0.26%

SMILES: COc1ccc(-c2c(C)oc3c(CN4CCN(C)CC4)c(O)ccc3c2=O)cc1
- growth inhibition [1]: -13.2%
- growth inhibition [2]: -13.7%
- viability increase [3]: -8.83%
- viability [4]: 106%
- viability [5]: 96.5%
- inhibition [6]: 0.58%
- RAM network inhibition [7]: -0.85%

SMILES: COc1cc(OC)c(NC(=O)c2ccc(Br)o2)cc1Cl
- growth inhibition [1]: -8.78%
- growth inhibition [2]: 7.46%
- viability increase [3]: -7.05%
- viability [4]: 69.8%
- viability [5]: 70.6%
- inhibition [6]: 1.47%
- RAM network inhibition [7]: 10.5%

SMILES: Cc1ccc(S(=O)(=O)NCC(=O)N2CCOCC2)cc1
- growth inhibition [1]: -3.62%
- growth inhibition [2]: -10.3%
- viability increase [3]: -1.57%
- viability [4]: 103%
- viability [5]: 109%
- inhibition [6]: -0.085%
- RAM network inhibition [7]: 0.68%

SMILES: Cc1cc(C)n(S(=O)(=O)c2cccc(Cl)c2Cl)n1
- growth inhibition [1]: -2.69%
- growth inhibition [2]: -0.205%
- viability increase [3]: -1.97%
- viability [4]: 96.8%
- viability [5]: 93.6%
- inhibition [6]: 0.73%
- RAM network inhibition [7]: 2.28%

SMILES: CCOC(=O)C1CCN(C(=O)c2oc3ccc(S(=O)(=O)N4CCCCCC4)cc3c2C)CC1
- growth inhibition [1]: 0.58%
- growth inhibition [2]: -20.9%
- viability increase [3]: -3.23%
- viability [4]: 72.8%
- viability [5]: 78.9%
- inhibition [6]: 1.73%
- RAM network inhibition [7]: 0.3%
